One compound from ChEMBL document CHEMBL1255350, “Plasma and cerebrospinal fluid pharmacokinetics of moxifloxacin in a patient with tuberculous meningitis” (Antimicrob Agents Chemother, 2008) can be followed below.

Broadly, the Cmax is the peak of the concentration-time curve. For orientation: AUC means concentration integrated over time. Read a high AUC as more exposure. A word on the Tmax: it is the time at which the peak concentration occurs. In general, MIC refers to the smallest concentration in the dilution series that meets the test's criterion for growth inhibition.

A short description of data set [1]: Cmax in plasma of patient with intracerebral and leptomeningeal tuberculosis at 400 […], po QD measured on day 3. It is filed as ADME, organism-based. The arrangement: route oral. To be noted: human.
Data set [2] is described as follows: fAUC (0 to 24 hrs) in CSF of patient with intracerebral and leptomeningeal tuberculosis at 400 […], po QD measured on day 3. Format: ADME, organism-based, Cerebrospinal fluid. The arrangement: route oral. Conditions: human, in vivo. In outline:
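Same patient and sampling: oral 400 or 800 mg once daily at steady state, day 3 of each dose, predose to 24 h, with CSF from a lumbar drain and heparinized blood from an IV catheter. Free AUC0-24 was calculated assuming 40% protein binding.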

Data set [3] relates to Homo sapiens. Briefly: Cardiotoxicity in patient with intracerebral and leptomeningeal tuberculosis assessed as QT prolongation at 800 […], po […]. Conditions: in vivo. Also noted: route oral. Format: toxicity, organism-based.
Data set [4] can be described thus: AUC (0 to 24 hrs) in plasma of patient with intracerebral and leptomeningeal tuberculosis at 800 […], po QD measured on day 3. The arrangement: time < 24 hr, route oral. Conditions: human. Format: ADME, organism-based.
Data set [5] in a line: Tmax in CSF of patient with intracerebral and leptomeningeal tuberculosis at 400 […], po QD measured on day 3. It is filed as ADME, organism-based, Cerebrospinal fluid. Also noted: route oral. To be noted: human.
Data set [6] can be described thus: fAUC (0 to 24 hrs) in plasma of patient with intracerebral and leptomeningeal tuberculosis at 800 […], po QD measured on day 3. Format: ADME, organism-based. Also noted: route oral. To be noted: human, in vivo.
Data set [7] deals with Homo sapiens. Briefly: Renal toxicity in patient with intracerebral and leptomeningeal tuberculosis at 800 […], po QD measured on day 3. It is filed as organism-based. The arrangement: route oral. Conditions: in vivo.
Data set [8] has as its system Homo sapiens. Kind of data set: Hepatotoxicity in patient with intracerebral and leptomeningeal tuberculosis at 800 […], po QD measured on day 3. To be noted: in vivo. It is filed as toxicity, organism-based. The arrangement: route oral. In outline:
(§1)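 Safety was monitored during oral once-daily treatment at 400 and then 800 mg. QTc was tracked by ECG, and blood samples were taken for renal and liver function tests.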

Data set [9] can be described thus: Tmax in plasma of patient with intracerebral and leptomeningeal tuberculosis at 800 […], po QD measured on day 3. It is filed as ADME, organism-based. The arrangement: route oral. Conditions: human.
Data set [10] is described as follows: Cmax in plasma of patient with intracerebral and leptomeningeal tuberculosis at 800 […], po QD measured on day 3. The arrangement: route oral. It is filed as ADME, organism-based. To be noted: human. In outline: (§2)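 Single patient with intracerebral and leptomeningeal TB without active meningitis. Oral dosing once daily at 400 mg, then 800 mg, each sampled at steady state on day 3. Blood and CSF were drawn through a peripheral intravenous catheter and an external lumbar drain into heparin tubes. Sampling was predose and at 2, 4, 8, 12 and 24 h. Plasma was spun 1,500 × g for 10 min at room temperature and stored at −20°C.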

The subject of data set [11] is Mycobacterium tuberculosis. Briefly: Antimicrobial activity against Mycobacterium tuberculosis. Format: functional. In outline:
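MIC for the patient's isolate was determined by the Middlebrook 7H10 agar dilution method. It was used to calculate AUC0-24/MIC ratios.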

Data set [12] in a line: Cmax in CSF of patient with intracerebral and leptomeningeal tuberculosis at 800 […], po QD measured on day 3. Format: ADME, organism-based, Cerebrospinal fluid. Also noted: route oral. Conditions: human. In outline:
(§3)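 Single patient on steady-state oral moxifloxacin, 400 or 800 mg once daily, sampled on day 3 of each dose. CSF was taken from an external lumbar drain and blood from a peripheral IV catheter into heparin tubes, predose and at 2, 4, 8, 12 and 24 h. Plasma was separated at 1,500 × g for 10 min at room temperature and stored at −20°C.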

Data set [13] is described as follows: fAUC (0 to 24 hrs) in plasma of patient with intracerebral and leptomeningeal tuberculosis at 400 […], po QD measured on day 3. Also noted: route oral. Conditions: human, in vivo. It is filed as ADME, organism-based.
A short description of data set [14]: AUC (0 to 24 hrs) in CSF of patient with intracerebral and leptomeningeal tuberculosis at 400 […], po QD measured on day 3. Also noted: time < 24 hr, dose 400 mg/kg, route oral. Conditions: human. Format: ADME, organism-based, Cerebrospinal fluid.
Data set [15] in a line: Tmax in CSF of patient with intracerebral and leptomeningeal tuberculosis at 800 […], po QD measured on day 3. It is filed as ADME, organism-based, Cerebrospinal fluid. Also noted: route oral. To be noted: human.
The nature of data set [16]: Tmax in plasma of patient with intracerebral and leptomeningeal tuberculosis at 400 […], po QD measured on day 3. It is filed as ADME, organism-based. Also noted: route oral. Conditions: human.
The test system of data set [17] is Homo sapiens. Briefly: Hepatotoxicity in patient with intracerebral and leptomeningeal tuberculosis at 400 […], po QD measured on day 3. Format: toxicity, organism-based. The arrangement: route oral. Conditions: in vivo.
The test system of data set [18] is Homo sapiens. Briefly: Cardiotoxicity in patient with intracerebral and leptomeningeal tuberculosis assessed as QT prolongation at 400 […], po […]. Format: toxicity, organism-based. Also noted: route oral. Conditions: in vivo.
Data set [19] can be described thus: fAUC (0 to 24 hrs) in CSF of patient with intracerebral and leptomeningeal tuberculosis at 800 […], po QD measured on day 3. It is filed as ADME, organism-based, Cerebrospinal fluid. To be noted: human, in vivo. Also noted: dose 800 mg/kg, route oral.
Data set [20] in a line: AUC (0 to 24 hrs) in CSF of patient with intracerebral and leptomeningeal tuberculosis at 800 […], po QD measured on day 3. It is filed as ADME, organism-based, Cerebrospinal fluid. Conditions: human. The arrangement: time < 24 hr, route oral. In outline:
as §3

Data set [21] is described as follows: Cmax in CSF of patient with intracerebral and leptomeningeal tuberculosis at 400 […], po QD measured on day 3. The arrangement: route oral. To be noted: human. It is filed as ADME, organism-based, Cerebrospinal fluid.
Data set [22] deals with Homo sapiens. Kind of data set: Renal toxicity in patient with intracerebral and leptomeningeal tuberculosis at 400 […], po QD measured on day 3. Format: organism-based. To be noted: in vivo. The arrangement: route oral. In outline:
as §1

The nature of data set [23]: AUC (0 to 24 hrs) in plasma of patient with intracerebral and leptomeningeal tuberculosis at 400 […], po QD measured on day 3. Conditions: human. Also noted: time < 24 hr, route oral. Format: ADME, organism-based. In outline: as §2

Converted amounts (≈) assume the structure as drawn.

As to `COc1c(N2C[C@@H]3CCCN[C@@H]3C2)c(F)cc2c(=O)c(C(=O)O)cn(C3CC3)c12` [MOXIFLOXACIN], the maximum concentration (Cmax) in [1] was 1060 ng/mL; in data set [10] it was 2450 ng/mL; in data set [12] it was 1420 ng/mL; in data set [21], 616 ng/mL. The fAUC in data set [2] was found to be 8400 ng·h/mL; in data set [6], 11600 ng·h/mL; in data set [13], 5300 ng·h/mL; in [19], 14300 ng·h/mL. The Activity entry in the data set with Homo sapiens [3], in the data set on Homo sapiens [7], in the data set on Homo sapiens [8], in the data set on Homo sapiens [17], in the data set with Homo sapiens [18] and with Homo sapiens [22] was “Non-toxic” throughout. The AUC at 24 h amounted to 19400 ng·h/mL in data set [4], 8400 ng·h/mL in data set [14], 14300 ng·h/mL in data set [20] and 8900 ng·h/mL in [23]. In addition, the time to peak (Tmax) in data set [5] amounted to 4 h; in [9] it was 2 h; in data set [15], 4 h; in data set [16], 2 h. In data set [11], this compound came in with an MIC of 0.15 µg/mL (≈ 0.374 µM).
